Screening results: PubChem BioAssay, Johns Hopkins Ion Channel Center
RGS4 pot: potentiators or activators of RGS4; HEK293 M3R/inducible RGS4, carbachol calcium flux Fluo4; active compounds read low; B-score at 10 µM; 310,000 tested, 0.92% active;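 active = B-score of the integrated calcium signal more than 4 SD below the library mean, with starting fluorescence not abnormally high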;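 note: negative B-score means reduced calcium response which marks RGS4 activation or potentiation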
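Assay system: HEK293 FlpIn-TREx cells, stable M3R, doxycycline-inducible RGS4 / Probe or stimulus: carbachol, ECmax concentration / Times: overnight RGS4 induction, 30 min dye load 37 °C, 20 min compound RT / Signal: kinetic calcium fluorescence imaging with Fluo4-AM dye, 2 µM / Measure: Agonist-evoked peak-minus-minimum fluorescence over baseline, integrated ratio, B score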
MrgX1 allo act: human MrgX1 positive allosteric modulation, primary screen; MrgX1-HEK293, Fluo-4 calcium flux, FDSS; active compounds read high; B-score at 10 µM; 310,000 tested, 0.63% active; AID 588675;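 active = plate-corrected calcium response at least 3 library SD above typical, normal starting fluorescence, not activating the receptor alone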;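 note: compound read alongside a low EC10 to EC30 dose of BAM8-22 agonist; peak minus trough fluorescence over baseline measured at the second addition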
RGS4 block: inhibitors of human RGS4; P49798; HEK293 M3R/RGS4 inducible, Fluo-4 calcium flux; active compounds read high; triggered by carbachol at its EC20; B-score at 10 µM; 310,000 tested, 0.45% active; AID 463165;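 active = B-score, a plate-corrected calcium signal, over three deviations above library mean, with baseline fluorescence within five deviations of library mean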;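 note: RGS4 expression induced by doxycycline in cells with stable M3 receptor; B-score is computed from the integrated fluorescence ratio over baseline after carbachol; higher B-score means a larger calcium signal and so more RGS4 inhibition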
Target sequence (P49798 whole entry, looked up): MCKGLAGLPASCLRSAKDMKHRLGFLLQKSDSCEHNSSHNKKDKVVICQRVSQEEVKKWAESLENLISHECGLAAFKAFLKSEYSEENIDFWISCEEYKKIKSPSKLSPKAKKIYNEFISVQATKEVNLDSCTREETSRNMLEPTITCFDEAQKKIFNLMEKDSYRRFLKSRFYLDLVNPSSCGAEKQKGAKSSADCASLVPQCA
MrgX1 antag: human MrgX1 receptor antagonism, primary screen | Q96LB2 | MRGX1-HEK293 calcium flux, Fluo-4, BAM8-22 antagonism; active compounds read low | B-score at 10 µM | 310,000 tested, 1.3% active | AID 588676;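 active = calcium-response B-score plate-corrected more than 3 library SD below zero, starting fluorescence within 5 deviations, no agonist response on first addition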;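 note: peak minus trough fluorescence over baseline after final BAM8-22 challenge near maximal dose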
MrgX1 ag: human MrgX1 receptor agonism, primary screen; AID 588627; Q96LB2; MrgX1-HEK293 cells, Fluo-4 calcium fluorescence, agonist mode; active compounds read high; 310,000 tested, 0.44% active; B-score at 10 µM;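 active = calcium response B-score plate-corrected fluorescence ratio at least 3 library SD, with starting fluorescence B-score inside 5 SD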
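Assay system: MrgX1-expressing HEK293 cells / Amount: fifteen thousand cells per well / Doses: test compound in the initial addition of three / Timing: cells plated overnight, dye loaded 0.5 h 37 °C, 0.5 h room temperature / Technique: kinetic calcium dye fluorescence, Fluo-4 NW / Control set: positive and negative controls per plate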
Kir21 inh: inhibitors of mouse Kir2.1 inward-rectifier potassium channel. P35561. HEK293-Kir2.1, FluxOR thallium flux fluorescence; active compounds read low. B-score at 10 µM. 310,000 tested, 0.85% active. AID 1672;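 active = fluorescence ratio B-score at or below minus 3 SD of library scores, with starting-brightness B-score within 2 SD, cut at about -4.2 in these data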;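 note: channel flux triggered by added potassium and thallium sulfate stimulus; B-score of peak minus minimum fluorescence over baseline after thallium stimulus; more negative B-score means stronger Kir2.1 block with less thallium influx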
Target sequence (P35561 whole entry, looked up): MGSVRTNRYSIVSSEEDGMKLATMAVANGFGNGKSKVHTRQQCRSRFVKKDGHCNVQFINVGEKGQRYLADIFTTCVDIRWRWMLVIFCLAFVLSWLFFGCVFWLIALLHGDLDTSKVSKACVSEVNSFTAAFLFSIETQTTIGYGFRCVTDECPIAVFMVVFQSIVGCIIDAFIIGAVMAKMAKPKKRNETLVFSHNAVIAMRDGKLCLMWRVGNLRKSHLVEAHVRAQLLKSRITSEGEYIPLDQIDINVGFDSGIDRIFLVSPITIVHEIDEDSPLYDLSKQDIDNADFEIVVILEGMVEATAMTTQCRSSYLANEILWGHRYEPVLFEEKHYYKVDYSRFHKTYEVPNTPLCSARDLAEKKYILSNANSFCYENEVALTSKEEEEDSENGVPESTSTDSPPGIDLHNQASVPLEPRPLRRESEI
RGS4 block valid: validation of RGS4 inhibitors. shares compounds with RGS4 block. HEK293 M3R/RGS4, carbachol calcium Fluo-4 fluorescence; carbachol added at its EC20; 0 = buffer wells, 100 = carbachol control. calcium response, % at 10 µM. 1,700 tested, 65% active. AID 492999;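 active = duplicate-averaged calcium response above the buffer-only control mean plus 5 SD of those controls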;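 note: integrated fluorescence ratio F max minus min over baseline F0; higher response in RGS4-induced cells means RGS4 inhibition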
RGS4 uninduced: non-induced cell nonspecific activity of RGS4 inhibitors; shares compounds with RGS4 block; HEK293 M3R non-induced, carbachol calcium Fluo-4; submaximal (EC20) carbachol stimulus; buffer wells 0%, carbachol control wells 100%; activity (percent), % at 10 µM; 1,900 tested, 20% active; call rule not given here;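 note: RGS4 induction absent so cells express M3R without RGS4; higher means more calcium signal and flags a non-specific hit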
RGS4 inh ctr2: second counter-screen for RGS4 inhibitors: non-induced cells without carbachol | shares compounds with RGS4 block | HEK293 M3R/RGS4 non-induced, Fluo-4 calcium, no carbachol; normalised: buffer wells 0%, carbachol wells 100% | calcium response (agonist-mode artifact), % at 10 µM | AID 493001 | 1,900 tested, 22% active;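 active = duplicate-averaged calcium rise in uninduced cells above buffer wells' mean plus 5 SD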
MrgX1 ag reconf: reconfirmed activator of human MrgX1 receptor signaling. shares compounds with MrgX1 ag. MrgX1-HEK293, Fluo-4 calcium fluorescence, FDSS. activation, % at 10 µM. 600 tested, 78% active;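 active = calcium signal rise, corrected for plate position, at least 3 library SD high, with starting brightness within 5 such deviations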
MrgX1 PAM conf: confirmation of human MrgX1 receptor positive allosteric modulators. MrgX1-HEK293, Fluo-4 calcium fluorescence, FDSS. shares compounds with MrgX1 allo act. 1,200 tested, 13% active. activation (ratio percentage), % at 10 µM;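 active = ratio at least 3 SD above the weak peptide control, stable starting fluorescence, no direct agonism earlier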;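 note: compound followed by low BAM8-22 agonist challenge near EC20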
HEK293 Ca flux: activity in parental HEK293 cells lacking MrgX1; shares compounds with MrgX1 antag; fluorescence ratio F(max-min)/F0 at 10 µM; 4,000 tested, 2% active; Fluo-4 calcium fluorescence, FDSS;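 active = duplicate-averaged calcium fluorescence ratio at least three times the standard deviation of buffer wells, a nonspecific response in parental cells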
HEK293 Ca counter: counter-screen for MrgX1 allosteric activators: effect in parental HEK293 cells; fluorescence ratio F(max-min)/F0 at 10 µM; shares compounds with MrgX1 antag; parental HEK293 calcium flux, Fluo-4 fluorescence ratio; active compounds read high; 4,000 tested, 0.4% active;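 active = calcium fluorescence ratio, averaged over duplicates, at least 3 SD of the buffer-well ratio, meaning a nonspecific response in receptor-free cells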;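 note: untransfected parental HEK293 lacking MrgX1 used as counterscreen for MrgX1 allosteric activators; fluorescence change taken during the second addition on a kinetic imager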
HEK293 Ca cntr2: counter-screen for MrgX1 activators: effect in parental HEK293 cells. 4,000 tested, 8.7% active. shares compounds with MrgX1 antag. Fluo-4 calcium fluorescence (FDSS); active compounds read high. fluorescence ratio F(max-min)/F0 at 10 µM;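 active = calcium fluorescence ratio at least three times the spread of buffer wells, meaning a non-specific response in parental cells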
A number is an active result; . = inactive; / = no result given. Rows were chosen to be rich in hits. Some 4.1% of all compounds tested hit in one or more screens of this group.

SMILES	RGS4 pot	MrgX1 allo act	RGS4 block	MrgX1 antag	MrgX1 ag	Kir21 inh	RGS4 block valid	RGS4 uninduced	RGS4 inh ctr2	HEK293 Ca flux	HEK293 Ca counter	HEK293 Ca cntr2	others
N#CC1(Nc2cccc(Br)c2)C(=O)Nc2ccccc21 (centres undefined)	.	.	10.3	.	53.8	.	44.5%	29.5%	76.5%	.	.	48.8	MrgX1 ag reconf=194.8%
Cc1ccc(S(=O)(=O)CCC(=O)c2ccc(O)cc2O)cc1	.	.	24.5	.	30.1	.	62.0%	46.0%	.	.	.	.	MrgX1 ag reconf=126.9%
Cc1ccc(C(=O)O)cc1NS(=O)(=O)c1ccc2ccccc2c1	.	.	.	.	.	.	/	/	/	/	/	/
N#Cc1c(-c2c(Cl)cccc2Cl)noc1/C=C/Nc1ccc(C(=O)O)cc1	.	11.5	5.44	.	.	.	18.0%	.	.	.	.	.	MrgX1 PAM conf=.
Cc1ccc(C2CC(c3ccccc3OC(F)F)Nc3ncnn32)cc1 (centres undefined)	.	.	.	.	.	.	/	.	.	/	/	/
CC1=C(C(=O)OC(C)C)C(c2cccc(F)c2)N2C(=O)C(C)SC2=N1 (centres undefined)	.	.	.	.	.	.	/	/	/	/	/	/
CN1CCN(C(=S)Nc2cc(S(=O)(=O)N3CCOCC3)ccc2Cl)CC1	.	.	.	.	.	.	/	/	/	/	/	/
CCCCN(C)c1nc(-c2ccco2)c2c(c1C#N)CC(C)(C)OC2	.	.	7.17	.	28.3	.	.	.	34.5%	.	.	.	MrgX1 ag reconf=84.5%
COc1ccccc1CN(Cc1cc2cc(C)ccc2[nH]c1=O)Cc1nnnn1Cc1ccco1	.	.	.	.	.	.	/	.	.	/	/	/
CC1(C)CC(=O)C2=C(C1)Nc1ccccc1S2	.	.	.	.	.	.	/	/	/	/	/	/
CCOC(=O)/C(=C/c1ccc(OC(=O)c2ccccc2)cc1)C(C)=O	.	.	.	.	.	-9.41	/	.	8.5%	/	/	/
Cn1c(C(O)c2ccc(Br)cc2)nc(Cl)c1Cl (centres undefined)	.	.	.	.	.	.	/	/	/	/	/	/
CCOCCCNC1=C(Cl)C(=O)c2ccccc2C1=O	.	.	5.5	.	.	.	30%	.	.	/	/	/
O=C(CSCc1ccccc1)Nc1ccc2c(c1)C(=O)NC2=O	.	.	.	.	.	.	/	/	/	/	/	/
O=C1Nc2ccccc2/C1=N\N=C\C1=C(N2CCOCC2)C(=C\c2ccccc2)/CC1	.	.	.	.	.	.	/	.	.	/	/	/
Fc1ccc(CN2CCC(Cc3ccccc3)CC2)cc1F	.	.	.	.	.	.	/	/	/	/	/	/
